Experimental data published in ChEMBL document CHEMBL4038332, “Substituted N-Phenyl-5-(2-(phenylamino)thiazol-4-yl)isoxazole-3-carboxamides Are Valuable Antitubercular Candidates that Evade Innate Efflux Machinery” (J Med Chem, 2017).
Converted amounts (≈) assume the structure as drawn.

Legend:
Format in all cases: functional
[1] = test system: Mycobacterium tuberculosis; assay: Antimycobacterial activity against patient derived INH/RIF resistance Mycobacterium tuberculosis isolate 2 incubated for 7 days by MTT-based broth microdilution assay; details: isolate 2, 168 h
Summary of the method: (§1)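 Drug-resistant clinical isolates from Lisbon patients (2008–2009) grown in MB7H9 + 10% OADC at 37 °C to OD600 0.8, diluted to ~10^5 cells/mL; equal volume added to 2-fold serial compound dilutions. Plates sealed, 7 days at 37 °C, then MTT to final 2.5% overnight; MIC = lowest concentration with no colour change; triplicate.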

[2] = test system: Mycobacterium tuberculosis; assay: Antimycobacterial activity against patient derived extreme drug resistance Mycobacterium tuberculosis isolate 3 incubated for 7 days by MTT-based broth microdilution assay; details: isolate 3, 168 h; summary of the method: as §1
[3] = test system: Mycobacterium tuberculosis; assay: Antimycobacterial activity against patient derived INH/RIF resistance Mycobacterium tuberculosis isolate 1 incubated for 7 days by MTT-based broth microdilution assay; details: isolate 1, 168 h; summary of the method: as §1

Row | Structure (SMILES) | MIC90 [1] [µg/mL] | MIC90 [2] [µg/mL] | MIC90 [3] [µg/mL]
1 | Cc1ccc(Nc2nc(-c3cc(C(=O)Nc4ccccc4)no3)cs2)cc1 | 1 (≈ 2.66 µM) | 2 (≈ 5.31 µM) | 2 (≈ 5.31 µM)
2 | Cc1ccc(Nc2nc(-c3cc(C(=O)Nc4ccccn4)no3)cs2)cc1 | 1 (≈ 2.65 µM) | 2 (≈ 5.3 µM) | 2 (≈ 5.3 µM)
